Data reported in ChEMBL document CHEMBL1154352, “Toll-like receptor 7 selective synthetic oligoribonucleotide agonists: synthesis and structure-activity relationship studies” (J Med Chem, 2009).
Calls of active or inactive are those of the source. The calls are words filed in the database; no cut-off is given here.

Tests used:
Mus musculus = experiment: Immunomodulatory activity in C57BL/6 mouse assessed as induction of IL12 release at 25 mg/kg, sc after 2 hrs by ELISA; type: functional, organism-based; set-up: dose 25 mg/kg
Method in brief: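 Female C57BL/6 wild-type mice, 5–8 weeks old, n=3; compounds given subcutaneously at 10 or 25 mg/kg. Retro-orbital blood at 2 h; serum cytokines by mouse Luminex multiplex or IL-12 ELISA.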

Homo sapiens [1] = organism: Homo sapiens; experiment: Immunostimulatory activity in human mDC assessed as induction of IL12 at 100 ug/ml after 24 hrs; type: functional
Method in brief: (§1)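 Human mDCs isolated from PBMCs by CD19+ B-cell depletion then BDCA1 positive selection; plated at 1 × 10^6 cells/mL, compounds in PBS, 37 °C for 24 h; supernatant cytokines by human Luminex multiplex. Representative of four independent experiments.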

PBMC [2] = experiment: Immunomodulatory activity in human PBMC assessed as induction of IFNalpha at 50 ug/ml after 24 hrs; type: functional, cell-based
Method in brief: (§2)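 Human PBMCs plated at 5 × 10^6 cells/mL; compounds dissolved in PBS added at various concentrations, 37 °C for 24 h. Supernatant cytokines/chemokines quantified with human Luminex multiplex kit.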

Homo sapiens [3] = organism: Homo sapiens; experiment: Immunostimulatory activity in human mDC assessed as induction of TNFalpha at 100 ug/ml after 24 hrs; type: functional; method in brief: as §1
PBMC [4] = experiment: Immunomodulatory activity in human PBMC assessed as induction of IL12 at 50 ug/ml after 24 hrs; type: functional, cell-based; method in brief: as §2
PBMC [5] = experiment: Immunomodulatory activity in human PBMC assessed as induction of IL6 at 50 ug/ml after 24 hrs; type: functional, cell-based; method in brief: as §2
Homo sapiens [6] = organism: Homo sapiens; experiment: Ratio of human TLR7 activity to human TLR8 activity
Method in brief: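 TLR7/TLR8 ratio computed from fold NF-κB (SEAP reporter) activation in HEK293 cells stably expressing human TLR7 versus TLR8, compounds at 50 μg/mL, 18 h exposure; representative of three independent experiments.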

Homo sapiens [7] = organism: Homo sapiens; experiment: Immunostimulatory activity in human pDC assessed as induction of IP10 at 100 ug/ml after 24 hrs; type: functional
Method in brief: (§3)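 Human pDCs plated at 1 × 10^6 cells/mL; compounds in PBS added, 37 °C for 24 h; supernatant cytokines/chemokines by human Luminex multiplex kit.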

PBMC [8] = experiment: Immunomodulatory activity in human PBMC assessed as induction of MCP1 at 50 ug/ml after 24 hrs; type: functional, cell-based; method in brief: as §2
PBMC [9] = experiment: Immunomodulatory activity in human PBMC assessed as induction of IL1-beta at 50 ug/ml after 24 hrs; type: functional, cell-based; method in brief: as §2
Homo sapiens [10] = organism: Homo sapiens; experiment: Immunostimulatory activity in human mDC assessed as induction of IP10 at 100 ug/ml after 24 hrs; type: functional; method in brief: as §1
Homo sapiens [11] = organism: Homo sapiens; experiment: Immunostimulatory activity in human pDC assessed as induction of IL6 at 100 ug/ml after 24 hrs; type: functional; method in brief: as §3
[12] = target: T1, Toll-like receptor 7 (Homo sapiens) (UniProt Q9NYK1); experiment: Activation of human TLR7 expressed in HEK293XL assessed as fold induction of NF-kappaB activity at 50 ug/ml after 18 hrs by reporter gene assay relative to control
T1 sequence (whole entry): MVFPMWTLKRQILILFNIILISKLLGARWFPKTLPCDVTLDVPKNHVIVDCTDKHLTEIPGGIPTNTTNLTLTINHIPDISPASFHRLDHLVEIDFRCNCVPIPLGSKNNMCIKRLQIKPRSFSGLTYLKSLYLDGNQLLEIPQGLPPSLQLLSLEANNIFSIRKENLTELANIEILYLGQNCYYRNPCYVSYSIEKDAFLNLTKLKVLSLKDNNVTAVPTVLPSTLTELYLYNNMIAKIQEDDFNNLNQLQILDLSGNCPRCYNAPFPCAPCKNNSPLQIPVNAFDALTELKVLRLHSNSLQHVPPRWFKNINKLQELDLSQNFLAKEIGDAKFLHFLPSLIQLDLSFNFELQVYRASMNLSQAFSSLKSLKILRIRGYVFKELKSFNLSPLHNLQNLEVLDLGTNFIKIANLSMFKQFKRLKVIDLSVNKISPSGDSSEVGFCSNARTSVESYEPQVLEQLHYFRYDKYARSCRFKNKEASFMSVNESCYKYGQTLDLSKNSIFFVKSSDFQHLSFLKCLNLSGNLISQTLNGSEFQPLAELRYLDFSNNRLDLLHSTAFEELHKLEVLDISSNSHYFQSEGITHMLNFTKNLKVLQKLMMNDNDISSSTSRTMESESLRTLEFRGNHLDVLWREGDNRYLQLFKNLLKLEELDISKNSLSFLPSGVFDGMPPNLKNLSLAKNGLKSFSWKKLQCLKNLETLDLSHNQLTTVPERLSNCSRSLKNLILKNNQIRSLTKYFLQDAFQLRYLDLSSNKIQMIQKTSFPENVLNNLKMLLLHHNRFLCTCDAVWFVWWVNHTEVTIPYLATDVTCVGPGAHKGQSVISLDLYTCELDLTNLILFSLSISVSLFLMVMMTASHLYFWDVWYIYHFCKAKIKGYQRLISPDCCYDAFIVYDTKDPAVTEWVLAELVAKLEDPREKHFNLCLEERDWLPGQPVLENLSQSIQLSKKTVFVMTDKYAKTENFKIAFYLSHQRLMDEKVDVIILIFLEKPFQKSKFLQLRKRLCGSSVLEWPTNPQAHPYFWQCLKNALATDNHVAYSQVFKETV
Method in brief: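 HEK293 cells stably expressing human TLR7 or TLR8, transiently transfected with SEAP reporter plasmid; medium replaced, SIMRA compounds added, 18 h incubation. Supernatant SEAP measured by QuantiBlue; expressed as fold increase in NF-κB activity over PBS control. Tabulated data at 50 μg/mL, representative of three independent experiments.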

PBMC [13] = experiment: Immunomodulatory activity in human PBMC assessed as induction of IP10 at 50 ug/ml after 24 hrs; type: functional, cell-based; method in brief: as §2
Homo sapiens [14] = organism: Homo sapiens; experiment: Immunostimulatory activity in human mDC assessed as induction of IFNalpha at 100 ug/ml after 24 hrs; type: functional; method in brief: as §1
PBMC [15] = experiment: Immunomodulatory activity in human PBMC assessed as induction of MIP1alpha at 50 ug/ml after 24 hrs; type: functional, cell-based; method in brief: as §2
PBMC [16] = experiment: Immunomodulatory activity in human PBMC assessed as induction of TNFalpha at 50 ug/ml after 24 hrs; type: functional, cell-based; method in brief: as §2
Homo sapiens [17] = organism: Homo sapiens; experiment: Immunostimulatory activity in human pDC assessed as induction of IFNalpha at 100 ug/ml after 24 hrs; type: functional; method in brief: as §3
Homo sapiens [18] = organism: Homo sapiens; experiment: Immunostimulatory activity in human mDC assessed as induction of IL6 at 100 ug/ml after 24 hrs; type: functional; method in brief: as §1
PBMC [19] = experiment: Immunomodulatory activity in human PBMC assessed as induction of MIP1beta at 50 ug/ml after 24 hrs; type: functional, cell-based; method in brief: as §2

Structure (SMILES)	Activity (Mus musculus)	Activity (Homo sapiens [1])	Activity (PBMC [2]) [pg/mL]	Activity (Homo sapiens [3])	Activity (PBMC [4]) [pg/mL]	Activity (PBMC [5]) [pg/mL]	Ratio (Homo sapiens [6])	Activity (Homo sapiens [7])	Activity (PBMC [8]) [pg/mL]	Activity (PBMC [9]) [pg/mL]	Activity (Homo sapiens [10])	Activity (Homo sapiens [11])	fold change (FC) [12]	Activity (PBMC [13]) [pg/mL]	Activity (Homo sapiens [14])	Activity (PBMC [15]) [pg/mL]	Activity (PBMC [16]) [pg/mL]	Activity (Homo sapiens [17])	Activity (Homo sapiens [18])	Activity (PBMC [19]) [pg/mL]
Nc1ccn([C@@H]2O[C@H](COP(=O)(S)O[C@H]3[C@@H](O)[C@H](n4cnc5c(N)ncnc54)O[C@@H]3COP(=O)(S)O[C@H]3[C@@H](O)[C@H](n4ccc5c(=O)[nH]c(N)nc54)O[C@@H]3COP(=O)(S)O[C@H]3[C@@H](O)[C@H](n4ccc(=O)[nH]c4=O)O[C@@H]3COP(=O)(S)O[C@H]3[C@@H](O)[C@H](n4ccc5c(=O)[nH]c(N)nc54)O[C@@H]3COP(=O)(S)O[C@H]3[C@@H](O)[C@H](n4cnc5c(N)ncnc54)O[C@@H]3COP(=O)(S)O[C@H]3[C@@H](O)[C@H](n4cnc5c(N)ncnc54)O[C@@H]3CO)[C@@H](OP(=O)(S)OC[C@H]3O[C@@H](n4ccc5c(=O)[nH]c(N)nc54)[C@H](O)[C@@H]3OP(=O)(S)OC[C@H]3O[C@@H](n4cnc5c(N)ncnc54)[C@H](O)[C@@H]3OP(=O)(S)OC[C@H]3O[C@@H](n4ccc(=O)[nH]c4=O)[C@H](O)[C@@H]3OP(=O)(S)OC[C@H]3O[C@@H](n4ccc(=O)[nH]c4=O)[C@H](O)[C@@H]3OP(=O)(S)OCC(O)COP(=O)(S)O[C@H]3[C@@H](O)[C@H](n4ccc(=O)[nH]c4=O)O[C@@H]3COP(=O)(S)O[C@H]3[C@@H](O)[C@H](n4ccc(=O)[nH]c4=O)O[C@@H]3COP(=O)(S)O[C@H]3[C@@H](O)[C@H](n4cnc5c(N)ncnc54)O[C@@H]3COP(=O)(S)O[C@H]3[C@@H](O)[C@H](n4ccc5c(=O)[nH]c(N)nc54)O[C@@H]3COP(=O)(S)O[C@H]3[C@@H](O)[C@H](n4ccc(N)nc4=O)O[C@@H]3COP(=O)(S)O[C@H]3[C@@H](O)[C@H](n4cnc5c(N)ncnc54)O[C@@H]3COP(=O)(S)O[C@H]3[C@@H](O)[C@H](n4ccc5c(=O)[nH]c(N)nc54)O[C@@H]3COP(=O)(S)O[C@H]3[C@@H](O)[C@H](n4ccc(=O)[nH]c4=O)O[C@@H]3COP(=O)(S)O[C@H]3[C@@H](O)[C@H](n4ccc5c(=O)[nH]c(N)nc54)O[C@@H]3COP(=O)(S)O[C@H]3[C@@H](O)[C@H](n4cnc5c(N)ncnc54)O[C@@H]3COP(=O)(S)O[C@H]3[C@@H](O)[C@H](n4cnc5c(N)ncnc54)O[C@@H]3CO)[C@H]2O)c(=O)n1 (stereo not given in full)	Active	Active	121	Active	174	1900	21.9	Active	46700	123	Active	Active	17.5	55	Active	3090	18	Active	Active	6680
Nc1ccn([C@@H]2O[C@H](COP(=O)(S)O[C@H]3[C@@H](O)[C@H](n4cnc5c(N)ncnc54)O[C@@H]3CO)[C@@H](OP(=O)(S)OC[C@H]3O[C@@H](n4ccc(=O)[nH]c4=O)[C@H](O)[C@@H]3OP(=O)(S)OC[C@H]3O[C@@H](n4ccc(=O)[nH]c4=O)[C@H](O)[C@@H]3OP(=O)(S)OC[C@H]3O[C@@H](n4ccc5c(=O)[nH]c(N)nc54)[C@H](O)[C@@H]3OP(=O)(S)OC[C@H]3O[C@@H](n4cnc5c(N)ncnc54)[C@H](O)[C@@H]3OP(=O)(S)OC[C@H]3O[C@@H](n4cnc5c(N)ncnc54)[C@H](O)[C@@H]3OP(=O)(S)OC[C@H]3O[C@@H](n4ccc5c(=O)[nH]c(N)nc54)[C@H](O)[C@@H]3OP(=O)(S)OC[C@H]3O[C@@H](n4ccc(N)nc4=O)[C@H](O)[C@@H]3OP(=O)(S)OC[C@H]3O[C@@H](n4ccc(=O)[nH]c4=O)[C@H](O)[C@@H]3OP(=O)(S)OC[C@H]3O[C@@H](n4ccc(=O)[nH]c4=O)[C@H](O)[C@@H]3OP(=O)(S)OCC(O)COP(=O)(S)O[C@H]3[C@@H](O)[C@H](n4ccc(=O)[nH]c4=O)O[C@@H]3COP(=O)(S)O[C@H]3[C@@H](O)[C@H](n4ccc(=O)[nH]c4=O)O[C@@H]3COP(=O)(S)O[C@H]3[C@@H](O)[C@H](n4ccc(N)nc4=O)O[C@@H]3COP(=O)(S)O[C@H]3[C@@H](O)[C@H](n4ccc5c(=O)[nH]c(N)nc54)O[C@@H]3COP(=O)(S)O[C@H]3[C@@H](O)[C@H](n4cnc5c(N)ncnc54)O[C@@H]3COP(=O)(S)O[C@H]3[C@@H](O)[C@H](n4cnc5c(N)ncnc54)O[C@@H]3COP(=O)(S)O[C@H]3[C@@H](O)[C@H](n4ccc5c(=O)[nH]c(N)nc54)O[C@@H]3COP(=O)(S)O[C@H]3[C@@H](O)[C@H](n4ccc(=O)[nH]c4=O)O[C@@H]3COP(=O)(S)O[C@H]3[C@@H](O)[C@H](n4ccc(=O)[nH]c4=O)O[C@@H]3COP(=O)(S)O[C@H]3[C@@H](O)[C@H](n4ccc(N)nc4=O)O[C@@H]3COP(=O)(S)O[C@H]3[C@@H](O)[C@H](n4cnc5c(N)ncnc54)O[C@@H]3CO)[C@H]2O)c(=O)n1 (stereo not given in full)	Active	Active	230	Active	354	2730	11.9	Active	52900	261	Active	Active	23.7	287	Active	5630	76	Active	Active	9220
